The text below walks through data of ChEMBL document CHEMBL1128444 (J Med Chem, 1995).

Assay [1] deals with Monoamine transporters; serotonin & dopamine (Rattus norvegicus) (UniProt P31652+P23977). Nature of the assay: Ratio of IC50 value against 5-HT to that of DA transporters. It is filed as protein assay.
Assay [2] has as its target T1, Sodium-dependent dopamine transporter (Rattus norvegicus, UniProt P23977). Nature of the assay: Inhibition of [3H]DA uptake by rat striatal dopamine transporter. The procedure, abridged: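 Rat striatal crude synaptosomes were prepared from male Sprague–Dawley rats by 0.32 M sucrose homogenisation and centrifugation at 800g then 2000g. Each tube held 1.5 mg tissue, 0.5 nM [3H]dopamine and 10 μM pargyline in Krebs phosphate buffer, pH 7.4, with dextrose and ascorbate. Incubation was 3 min at 30 °C, followed by filtration and scintillation counting. Nonspecific uptake was defined with 1 μM mazindol. Three or four experiments were run in triplicate, and Ki was derived by Cheng–Prusoff.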

Assay [3] addresses T2, Norepinephrine transporter (Rattus norvegicus, UniProt Q9WTR4). Nature of the assay: Inhibition of [3H]NE uptake by rat frontal cortex Norepinephrine transporter. It is filed as tissue-based. The procedure, abridged:
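Rat frontal cortex synaptosomes were used at 10 mg/mL tissue with 5 nM final [3H]norepinephrine and 10 μM pargyline in Krebs phosphate buffer, pH 7.4. Incubation was 3 min at 30 °C, followed by filtration and scintillation counting. Nonspecific uptake was defined with 1 μM desipramine. Three or four experiments were run in triplicate, and Ki was derived by Cheng–Prusoff.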

Assay [4] deals with T2, Norepinephrine transporter. Nature of the assay: Binding affinity at the Norepinephrine transporter in rat frontal cortex by inhibition of 0.5 nM [3H]nisoxetine binding. It is filed as tissue-based.
The target in assay [5] is T3, Sodium-dependent serotonin transporter (Rattus norvegicus, UniProt P31652). Nature of the assay: Ratio of Ki value towards Serotonin transporter to that of dopamine transporter. Put shortly: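 Rat [3H]uptake into crude synaptosomes in modified Krebs phosphate buffer, pH 7.4, with dextrose, ascorbic acid and 10 μM pargyline, 3 min at 30 °C, filtered and scintillation counted. DA: male Sprague–Dawley striatum, 0.5 nM [3H]dopamine, 1 μM mazindol nonspecific. 5-HT: midbrain, 5 nM [3H]serotonin, 1 μM citalopram nonspecific. Ki by Cheng–Prusoff; 5-HT Ki/DA Ki; 3–4 experiments in triplicate.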

Assay [6] has as its target T1, Sodium-dependent dopamine transporter. Nature of the assay: Binding affinity at the Dopamine transporter in rat striata by inhibition of 0.5 nM [3H]WIN-35428 binding.
The target in assay [7] is Monoamine transporters; Norepininephrine & dopamine (Rattus norvegicus) (UniProt P23977+Q9WTR4). Nature of the assay: Ratio of IC50 value against NE to that of DA transporters. It counts as protein assay. Put shortly:
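Competition binding against 0.5 nM [3H]WIN 35,428 (DA transporter) or 0.5 nM [3H]nisoxetine (NE transporter). The IC50 is the mean ± standard error of three or four experiments, each run in triplicate. Selectivity ratios are NE/DA or 5-HT/DA quotients of the IC50 values.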

The target in assay [8] is T3, Sodium-dependent serotonin transporter. Nature of the assay: Binding affinity at the Serotonin transporter in rat midbrain by inhibition of 0.5 nM [3H]-paroxetine binding. It counts as tissue-based.

T2 sequence (Q9WTR4 whole entry): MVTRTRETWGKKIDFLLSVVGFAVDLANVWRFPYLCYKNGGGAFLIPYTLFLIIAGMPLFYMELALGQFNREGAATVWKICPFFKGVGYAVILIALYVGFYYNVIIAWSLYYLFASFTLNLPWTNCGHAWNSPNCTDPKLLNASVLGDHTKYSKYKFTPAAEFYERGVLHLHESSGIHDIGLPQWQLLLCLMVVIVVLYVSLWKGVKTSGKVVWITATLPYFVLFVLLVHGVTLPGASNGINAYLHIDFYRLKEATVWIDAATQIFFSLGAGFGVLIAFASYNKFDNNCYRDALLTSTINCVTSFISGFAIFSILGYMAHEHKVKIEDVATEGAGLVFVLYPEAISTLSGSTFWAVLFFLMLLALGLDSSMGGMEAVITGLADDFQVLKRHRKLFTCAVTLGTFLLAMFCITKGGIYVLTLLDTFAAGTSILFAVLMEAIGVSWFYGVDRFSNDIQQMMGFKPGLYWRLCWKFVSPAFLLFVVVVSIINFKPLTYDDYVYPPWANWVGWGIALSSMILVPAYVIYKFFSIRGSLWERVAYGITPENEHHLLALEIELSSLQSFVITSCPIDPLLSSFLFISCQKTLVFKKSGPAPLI
T3 sequence (P31652 whole entry): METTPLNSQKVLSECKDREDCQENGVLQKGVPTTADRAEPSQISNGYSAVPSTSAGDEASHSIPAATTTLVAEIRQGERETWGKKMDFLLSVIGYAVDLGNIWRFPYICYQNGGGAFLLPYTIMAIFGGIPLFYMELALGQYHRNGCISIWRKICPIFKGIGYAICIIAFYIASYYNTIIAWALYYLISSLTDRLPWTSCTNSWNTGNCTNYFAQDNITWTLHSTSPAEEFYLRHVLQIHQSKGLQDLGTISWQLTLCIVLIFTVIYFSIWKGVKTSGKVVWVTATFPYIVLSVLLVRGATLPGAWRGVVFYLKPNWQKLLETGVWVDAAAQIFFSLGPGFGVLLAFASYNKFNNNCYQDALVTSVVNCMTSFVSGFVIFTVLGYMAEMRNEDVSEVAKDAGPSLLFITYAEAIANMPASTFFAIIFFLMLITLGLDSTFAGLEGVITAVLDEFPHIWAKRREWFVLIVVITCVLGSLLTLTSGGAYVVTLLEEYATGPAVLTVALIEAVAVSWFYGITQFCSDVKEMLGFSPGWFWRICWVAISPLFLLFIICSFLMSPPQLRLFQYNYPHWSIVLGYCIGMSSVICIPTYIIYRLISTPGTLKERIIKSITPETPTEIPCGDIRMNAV
T1 sequence (P23977 whole entry): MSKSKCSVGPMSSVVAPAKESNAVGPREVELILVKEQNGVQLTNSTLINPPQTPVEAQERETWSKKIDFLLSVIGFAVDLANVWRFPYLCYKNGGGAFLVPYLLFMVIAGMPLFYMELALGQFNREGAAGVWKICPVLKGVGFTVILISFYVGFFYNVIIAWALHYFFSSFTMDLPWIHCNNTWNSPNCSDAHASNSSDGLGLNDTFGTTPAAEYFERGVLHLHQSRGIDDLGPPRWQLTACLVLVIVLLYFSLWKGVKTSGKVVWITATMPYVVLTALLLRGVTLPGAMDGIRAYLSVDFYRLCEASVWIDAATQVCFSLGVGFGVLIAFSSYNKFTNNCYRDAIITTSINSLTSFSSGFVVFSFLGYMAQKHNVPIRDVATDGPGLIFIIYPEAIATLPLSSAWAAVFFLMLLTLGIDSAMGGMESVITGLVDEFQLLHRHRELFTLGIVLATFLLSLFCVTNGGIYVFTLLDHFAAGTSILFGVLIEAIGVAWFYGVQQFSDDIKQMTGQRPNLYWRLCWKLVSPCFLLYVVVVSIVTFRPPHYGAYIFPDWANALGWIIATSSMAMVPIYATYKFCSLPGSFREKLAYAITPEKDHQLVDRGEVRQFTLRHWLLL
Chain of Monoamine transporters; serotonin & dopamine (Rattus norvegicus) (P23977 whole entry, looked up): as the sequence (P23977 whole entry) above
Chain of Monoamine transporters; serotonin & dopamine (Rattus norvegicus) (P31652 whole entry, looked up): as the sequence (P31652 whole entry) above

By Ki is commonly meant the equilibrium dissociation constant of an inhibitor or competing ligand from its target. For orientation: IC50 means the point on the concentration scale where inhibition reaches its midpoint. A higher IC50 goes with a need for much substance. As for `CC(C)OC(=O)C1C(c2ccc(I)cc2)CC2CCC1N2C` (stereo not drawn), the Ratio in assay [1] worked out at 155; in assay [7], 662. The figures for the Ki in assay [2], in assay [3] and in assay [5] were 2.79 nM, 41.2 nM and 12.5 nM, respectively. Further, the IC50 in assay [4] is 285 nM; in assay [6] it was 0.43 nM; in assay [8], 66.8 nM.
